Experimental data from ChEMBL document CHEMBL5058577, “EUbOPEN Chemogenomics Library 2 (Multiplex)” (2022).

System: HEK-293T
Test: Multiplex assay against HEK293T
Format: toxicity, cell-based
Conditions: human
How it was run: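 At seeding, live cells were stained with Hoechst33342, BioTracker Green Microtubule Cytoskeleton Dye, MitoTracker Red and Annexin V Alexa Fluor 680. After compound addition they were imaged on a CQ1 microscope at 37°C and 5% CO2, and CellPathfinder machine-learning gating sorted them into Hoechst high-intensity objects or normal cells, with normal cells further split into healthy, pyknosed or fragmented nuclei and pyknosed cells into mitotic or apoptotic. Tubulin, mitochondrial-mass and membrane-permeability phenotypes are given as per cents of cells with healthy nuclei.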

[1] = 12 h, 1 µM, compound concentration 1 uM, replicate 1
[2] = 12 h, 1 µM, compound concentration 1 uM, replicate 2
[3] = 12 h, 10 µM, compound concentration 10 uM, replicate 1
[4] = 12 h, 10 µM, compound concentration 10 uM, replicate 2
[5] = 24 h, 1 µM, compound concentration 1 uM, replicate 1
[6] = 24 h, 1 µM, compound concentration 1 uM, replicate 2
[7] = 24 h, 10 µM, compound concentration 10 uM, replicate 1
[8] = 24 h, 10 µM, compound concentration 10 uM, replicate 2
[9] = 48 h, 1 µM, compound concentration 1 uM, replicate 1
[10] = 48 h, 1 µM, compound concentration 1 uM, replicate 2
[11] = 48 h, 10 µM, compound concentration 10 uM, replicate 1
[12] = 48 h, 10 µM, compound concentration 10 uM, replicate 2

CC(/C=C1\SC(=S)N(CCCC(=O)Nc2ccc(C(=O)O)c(O)c2)C1=O)=C\c1ccccc1
Population Apoptotic (%) [1]: 34% | Population Fragmented Nuclei (%) [1]: 6% | Population Healthy Nuclei (%) [1]: 81% | Population Hoechst High Intensity Objects (%) [1]: 6% | Population Membrane Permeable-Phenotype (%) [1]: 0% | Population Mitochondria Different-Phenotype (%) [1]: 41% | Population Mitotic Cells (%) [1]: 65% | Population Normal (%) [1]: 93% | Population Pyknosed Nuclei (%) [1]: 11% | Population Tubulin-Different-Phenotype (%) [1]: 31% | Total Cell Count [1]: 422 | Population Apoptotic (%) [2]: 50% | Population Healthy Nuclei (%) [2]: 84% | Population Mitochondria Different-Phenotype (%) [2]: 62% | Population Mitotic Cells (%) [2]: 50% | Population Pyknosed Nuclei (%) [2]: 8% | Population Tubulin-Different-Phenotype (%) [2]: 20% | Total Cell Count [2]: 389 | Population Apoptotic (%) [3]: 43% | Population Fragmented Nuclei (%) [3]: 5% | Population Healthy Nuclei (%) [3]: 76% | Population Hoechst High Intensity Objects (%) [3]: 7% | Population Membrane Permeable-Phenotype (%) [3]: 0% | Population Mitochondria Different-Phenotype (%) [3]: 45% | Population Mitotic Cells (%) [3]: 56% | Population Normal (%) [3]: 92% | Population Pyknosed Nuclei (%) [3]: 18% | Population Tubulin-Different-Phenotype (%) [3]: 35% | Total Cell Count [3]: 313 | Population Apoptotic (%) [4]: 51% | Population Healthy Nuclei (%) [4]: 79% | Population Mitochondria Different-Phenotype (%) [4]: 49% | Population Mitotic Cells (%) [4]: 48% | Population Pyknosed Nuclei (%) [4]: 15% | Population Tubulin-Different-Phenotype (%) [4]: 26% | Total Cell Count [4]: 327 | Population Apoptotic (%) [5]: 27% | Population Fragmented Nuclei (%) [5]: 9% | Population Healthy Nuclei (%) [5]: 79% | Population Hoechst High Intensity Objects (%) [5]: 4% | Population Membrane Permeable-Phenotype (%) [5]: 0% | Population Mitochondria Different-Phenotype (%) [5]: 28% | Population Mitotic Cells (%) [5]: 72% | Population Normal (%) [5]: 95% | Population Pyknosed Nuclei (%) [5]: 10% | Population Tubulin-Different-Phenotype (%) [5]: 26% | Total Cell Count [5]: 604 | Population Apoptotic (%) [6]: 31% | Population Fragmented Nuclei (%) [6]: 7% | Population Healthy Nuclei (%) [6]: 83% | Population Hoechst High Intensity Objects (%) [6]: 7% | Population Mitochondria Different-Phenotype (%) [6]: 52% | Population Mitotic Cells (%) [6]: 68% | Population Normal (%) [6]: 92% | Population Pyknosed Nuclei (%) [6]: 8% | Population Tubulin-Different-Phenotype (%) [6]: 21% | Total Cell Count [6]: 491 | Population Apoptotic (%) [7]: 33% | Population Fragmented Nuclei (%) [7]: 8% | Population Healthy Nuclei (%) [7]: 75% | Population Hoechst High Intensity Objects (%) [7]: 5% | Population Membrane Permeable-Phenotype (%) [7]: 0% | Population Mitochondria Different-Phenotype (%) [7]: 34% | Population Mitotic Cells (%) [7]: 66% | Population Normal (%) [7]: 94% | Population Pyknosed Nuclei (%) [7]: 16% | Population Tubulin-Different-Phenotype (%) [7]: 31% | Total Cell Count [7]: 369 | Population Apoptotic (%) [8]: 39% | Population Healthy Nuclei (%) [8]: 79% | Population Hoechst High Intensity Objects (%) [8]: 6% | Population Mitochondria Different-Phenotype (%) [8]: 40% | Population Mitotic Cells (%) [8]: 60% | Population Normal (%) [8]: 93% | Population Pyknosed Nuclei (%) [8]: 12% | Population Tubulin-Different-Phenotype (%) [8]: 20% | Total Cell Count [8]: 422 | Population Apoptotic (%) [9]: 23% | Population Fragmented Nuclei (%) [9]: 13% | Population Healthy Nuclei (%) [9]: 79% | Population Hoechst High Intensity Objects (%) [9]: 2% | Population Membrane Permeable-Phenotype (%) [9]: 1% | Population Mitochondria Different-Phenotype (%) [9]: 16% | Population Mitotic Cells (%) [9]: 76% | Population Normal (%) [9]: 97% | Population Pyknosed Nuclei (%) [9]: 7% | Population Tubulin-Different-Phenotype (%) [9]: 14% | Total Cell Count [9]: 998 | Population Apoptotic (%) [10]: 19% | Population Fragmented Nuclei (%) [10]: 14% | Population Hoechst High Intensity Objects (%) [10]: 5% | Population Membrane Permeable-Phenotype (%) [10]: 0% | Population Mitochondria Different-Phenotype (%) [10]: 26% | Population Mitotic Cells (%) [10]: 80% | Population Normal (%) [10]: 94% | Population Pyknosed Nuclei (%) [10]: 6% | Population Tubulin-Different-Phenotype (%) [10]: 13% | Total Cell Count [10]: 673 | Population Apoptotic (%) [11]: 24% | Population Fragmented Nuclei (%) [11]: 9% | Population Healthy Nuclei (%) [11]: 79% | Population Hoechst High Intensity Objects (%) [11]: 3% | Population Membrane Permeable-Phenotype (%) [11]: 2% | Population Mitochondria Different-Phenotype (%) [11]: 25% | Population Mitotic Cells (%) [11]: 75% | Population Normal (%) [11]: 96% | Population Pyknosed Nuclei (%) [11]: 10% | Population Tubulin-Different-Phenotype (%) [11]: 22% | Total Cell Count [11]: 479 | Population Apoptotic (%) [12]: 39% | Population Fragmented Nuclei (%) [12]: 11% | Population Healthy Nuclei (%) [12]: 82% | Population Hoechst High Intensity Objects (%) [12]: 5% | Population Mitochondria Different-Phenotype (%) [12]: 23% | Population Mitotic Cells (%) [12]: 60% | Population Normal (%) [12]: 94% | Population Pyknosed Nuclei (%) [12]: 6% | Population Tubulin-Different-Phenotype (%) [12]: 24% | Total Cell Count [12]: 555
